What is called fraction remaining is what is left of the initial amount, in per cent. High values mean greater stability, low ones a greater loss.

A short description of data set [1]: Plasma stability assay, human plasma. It counts as in vitro ADME. The procedure, abridged:
(§1)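 Test compound was spiked at 10 μM into human or mouse plasma and incubated at 37 °C with shaking for 0, 30 or 120 min. Proteins were precipitated with acetonitrile containing 1 μM chlorpropamide internal standard and removed by centrifugation. Analyte/internal-standard area ratios were measured by LC-MS/MS and expressed as percent remaining versus 0 min.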

A short description of data set [2]: Plasma stability assay, mouse plasma. It counts as in vitro ADME. The procedure, abridged: as §1

`CCN(CC)CCOC(=O)c1ccc(N)cc1` [Procaine]: the amount remaining at 2 h, 10 μM in data set [1] amounted to 0.03%; in data set [2] it was 3.13%.

These data come from article PMC13065758 (Nature Communications, 2026).
